Published values collected from several papers.
Compare with care: the assays were run in different laboratories.

| Structure (SMILES) | system | setting | endpoint | result |
| --- | --- | --- | --- | --- |
| O=c1nc(N2CCN(CC3CCCCC3)CC2)sc2c([N+](=O)[O-])cc(C(F)(F)F)cc12 | CD-1 mouse, plasma | oral, 100 mg/kg, 8 h | concentration | 0.336 µg/mL |
| CC(C)(Nc1nc(-c2ccccn2)nc2ccccc12)c1ccccn1 | female BALB/c mouse, plasma | intravenous, 1 mg/kg, 4.98 min | concentration | 1.46 µg/mL |
| c1cnc2ccc(Nc3nc(NC4CC4)c4nc[nH]c4n3)cc2c1 | human, plasma | oral, 400 mg/m², patients | MRT(0-t) | 6.8 h |
| CC(C)CN(C[C@@H](O)[C@H](Cc1ccccc1)NC(=O)O[C@H]1CO[C@H]2OCC[C@H]21)S(=O)(=O)c1ccc(N)cc1 | BALB/c mouse, plasma | intravenous, 2.5 mg/kg, 6 h | concentration | 0.00419 µg/mL |
| CC(C)Oc1cccc(-c2cnc(N3CCC(C(N)=O)CC3)s2)c1 | male Swiss mouse, brain | oral, 30 mg/kg, 4 h, single dose | concentration | 0.083 µM |
| c1ccc(-c2nc(N3CCC(c4ccccn4)C3)c3ccccc3n2)nc1 (stereo not drawn) | female BALB/c mouse, plasma | oral, 50 mg/kg, 1 h | concentration | 2.94 µg/mL |
| CC(C)(C)c1ccc(O)c(CN(Cc2cc(C(C)(C)C)ccc2O)C2CCC(NC(N)=O)CC2)c1 (stereo not drawn) | male C57BL/6 mouse, brain | intraperitoneal, 10 mg/kg, single dose | half-life | 7.08 h |
| O=C(O)C1CCN(c2ncc(-c3ccc4c(c3)OCCCO4)s2)CC1 | male Swiss mouse, plasma | oral, 30 mg/kg, 1 h, single dose | concentration | 7.58 µg/mL |
| CC(C)(O)c1ccccc1-c1ccc2[nH]c(/C=C/c3ccc(C(F)(F)F)cc3)nc2c1 | male human, plasma | oral, 60 mg, single dose, fasted, healthy volunteers | MRT | 91.4 h |
